Source: paper PMC3047606 (The Journal of General Physiology, 2011)
Substitutions are numbered along the chain they refer to. “And” between values parts separate entries of the source, which are not always exact repeats. Equal entries are not always repeated. “Also recorded” adds a separate entry of the source. Where two headings read alike, the source gives them in different places. Marks after values point to notes of the source that are not given here.

Columns and labels:
WT TRPV3 = target: T1, WT TRPV3 (Homo sapiens, UniProt Q8NET8); format: biochemical; conditions: inside-out patches, +80 mV; for effect on NPOPEN of PI-PLC-stimulated TRPV3: 30 µM diC8-phosphatidylinositol phosphate
T1 sequence (Q8NET8 1-790): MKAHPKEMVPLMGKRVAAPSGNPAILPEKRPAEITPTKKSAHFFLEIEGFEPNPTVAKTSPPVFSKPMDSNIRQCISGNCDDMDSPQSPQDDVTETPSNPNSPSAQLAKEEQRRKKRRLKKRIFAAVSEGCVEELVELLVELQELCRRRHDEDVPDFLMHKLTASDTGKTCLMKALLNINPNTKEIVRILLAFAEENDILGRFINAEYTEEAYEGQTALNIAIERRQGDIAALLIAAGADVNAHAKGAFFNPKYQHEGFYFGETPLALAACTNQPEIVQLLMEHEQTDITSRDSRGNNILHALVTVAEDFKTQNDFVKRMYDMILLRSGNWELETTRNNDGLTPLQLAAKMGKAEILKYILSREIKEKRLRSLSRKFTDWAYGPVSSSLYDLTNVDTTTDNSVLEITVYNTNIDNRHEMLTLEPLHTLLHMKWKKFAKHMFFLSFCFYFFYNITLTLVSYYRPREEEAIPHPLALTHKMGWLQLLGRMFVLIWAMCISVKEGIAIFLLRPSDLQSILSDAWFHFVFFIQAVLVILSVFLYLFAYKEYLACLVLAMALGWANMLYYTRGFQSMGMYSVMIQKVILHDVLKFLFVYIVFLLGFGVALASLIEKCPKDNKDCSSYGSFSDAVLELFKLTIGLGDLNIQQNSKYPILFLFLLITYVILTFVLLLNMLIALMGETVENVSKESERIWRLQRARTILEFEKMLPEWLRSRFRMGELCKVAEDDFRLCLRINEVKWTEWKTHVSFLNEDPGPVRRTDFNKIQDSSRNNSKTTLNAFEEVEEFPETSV
Method in brief: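 WT TRPV3 was expressed in HM1 cells by calcium-phosphate transfection and recorded 24–48 h later. Inside-out patches were held at +80 mV in symmetrical NaCl/HEPES/EGTA at pH 7.4. Patches got anti-PI(4,5)P2 mAb (1:200) or 0.5 U/ml PI-PLC for 5 min, or 100 µM OAG for 2 min, by perfusion and then a still bath. diC8-phosphoinositides were added after PI-PLC. NPOPEN was taken before and after; Hill fit over 1–60 µM.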

native TRPV3 channels = target: T2, native TRPV3 channels (Homo sapiens, UniProt Q8NET8); format: cell-based; conditions: for increase of 2-APB-activated TRPV3 whole cell current amplitude: 100 µM ATP, n = 4 cells; for activation of membrane currents by TRP channel agonists: bath superfusion, 2-APB 30 µM
T2 sequence (Q8NET8 1-790): T1 sequence (Q8NET8 1-790)
Method in brief: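 Whole-cell voltage clamp of primary human epidermal keratinocytes plated on coverslips and recorded 24–48 h later, at room temperature. Bath was NaCl/KCl/HEPES/glucose/MgCl2/1.8 mM BaCl2, pH 7.4; pipette was Cs-methanesulfonate with ~50 nM free Ca2+, pH 7.3. Voltage steps were run in 30 µM 2-APB, then with 100 µM ATP or vehicle. Tail currents were fitted with Boltzmann functions for V0.5 and VIF; n = 4 cells.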

human TRPV3 (WT) = target: T3, human TRPV3 (WT) (Homo sapiens, UniProt Q8NET8); format: cell-based
T3 sequence (Q8NET8 1-790): T1 sequence (Q8NET8 1-790)

TRPV3 K705A = target: T4, TRPV3 K705A (Homo sapiens, UniProt Q8NET8, K705A); format: biochemical; conditions: 30 µM diC8-PI(4,5)P2, inside-out patches
T4 sequence (Q8NET8 1-790 K705A): T1 sequence (Q8NET8 1-790) with K705A
Method in brief: (§1)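 HM1 cells were calcium-phosphate transfected with the mutant channel, GFP-identified, and used 24–48 h later. Inside-out patches were held at +80 mV at 21–24°C in symmetrical 145 mM NaCl, 5 mM […], 20 mM HEPES, 1 mM EGTA, pH 7.4. Patches received anti-PI(4,5)P2 mAb (1:200) or 0.5 U/ml PI-PLC, then 30 µM diC8-PI(4,5)P2. NPOPEN was measured, n = 3–5 patches.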

TRPV3 R696A [1] = target: T5, TRPV3 R696A (Homo sapiens, UniProt Q8NET8, R696A); format: biochemical; conditions: 30 µM diC8-PI(4,5)P2, inside-out patches
T5 sequence (Q8NET8 1-790 R696A): T1 sequence (Q8NET8 1-790) with R696A
Method in brief: as §1

TRPV3 R696A [2] = target: T5, TRPV3 R696A; format: cell-based

CCCCCCCC(=O)OC[C@H](COP(=O)(O)O[C@H]1[C@H](O)[C@@H](OP(=O)(O)O)[C@H](O)[C@@H](O)[C@H]1O)OC(=O)CCCCCCC [PI(5)P]
effect on NPOPEN of PI-PLC-stimulated TRPV3 (WT TRPV3): failed to significantly decrease NPOPEN

Nc1ncnc2c1ncn2[C@@H]1O[C@H](COP(=O)(O)OP(=O)(O)OP(=O)(O)O)[C@@H](O)[C@H]1O [ATP]
increase of 2-APB-activated TRPV3 whole cell current amplitude (native TRPV3 channels; 30 µM 2-APB, +80 mV): 5.6 ± 1.6 fold
increase of 2-APB-activated TRPV3 whole cell current amplitude (native TRPV3 channels; 30 µM 2-APB, −80 mV): 6.3 ± 1.9 fold
increase of voltage-independent fraction (VIF) (native TRPV3 channels; after 100 µM ATP, 30 µM 2-APB): 26.7 ± 5.1%
shift of half-maximal activation (V0.5) (native TRPV3 channels; after 100 µM ATP, 30 µM 2-APB): −61.7 ± 17.8 mV

Cc1ccc(C(C)C)cc1O [Carvacrol, carvacrol]
activation of membrane currents by TRP channel agonists (native TRPV3 channels; whole cell): elicited currents

CCCCCCCC(=O)OC[C@H](COP(=O)(O)O[C@H]1[C@H](O)[C@@H](O)[C@H](OP(=O)(O)O)[C@@H](O)[C@H]1O)OC(=O)CCCCCCC [PI(4)P]
effect on NPOPEN of PI-PLC-stimulated TRPV3 (WT TRPV3): failed to significantly decrease NPOPEN

COC[C@H]1OC(=O)c2coc3c2[C@@]1(C)C1=C(C3=O)[C@@H]2CCC(=O)[C@@]2(C)C[C@H]1OC(C)=O [WM, wortmannin]
current potentiation (fold increase) (human TRPV3 (WT)): 9.6 ± 2.2 fold and 13.2 ± 2.8 fold
ΔV0.5 (human TRPV3 (WT)): −98.4 ± 18.6 mV
ΔVIF (human TRPV3 (WT)): 19.7 ± 3.8%

CC12CCC(CC1=O)C2(C)C (stereo not drawn) [camphor]
activation of membrane currents by TRP channel agonists (native TRPV3 channels; whole cell): elicited currents

CCCCCCCC(=O)OC[C@H](COP(=O)(O)O[C@@H]1[C@H](O)[C@H](O)[C@@H](OP(=O)(O)O)[C@H](OP(=O)(O)O)[C@H]1O)OC(=O)CCCCCCC [diC8-PI(4,5)P2, D-myo-phosphatidylinositol 4,5-bisphosphate C8]
effect on channel activity (TRPV3 K705A): unaffected; also recorded: insensitive
effect on NPOPEN of PI-PLC-stimulated TRPV3 (WT TRPV3): nearly maximal inhibitory effect
effect on channel activity (TRPV3 R696A [1]): unaffected; also recorded: insensitive

C[N+](C)(C)CCOC(N)=O.[Cl-] [CCh, carbamylcholine]
ΔVIF (TRPV3 R696A [2]): 21.3%
Arrhenius slope of temperature-dependent activation (human TRPV3 (WT)): 10.3
apparent threshold for temperature-dependent activation (Th) (human TRPV3 (WT)): 18.3 ^a °C
change of thermal coefficient (Q10) by CCh exposure (human TRPV3 (WT)): changed only slightly
fold change in step current (human TRPV3 (WT)): 31.1 fold and 31.1 ± 7.9 fold
shift of apparent threshold for thermal activation (Th) (human TRPV3 (WT)): −10 °C

CCCCCCCC(=O)OC[C@H](COP(=O)(O)O[C@H]1[C@H](O)[C@@H](OP(=O)(O)O)[C@H](OP(=O)(O)O)[C@@H](OP(=O)(O)O)[C@H]1O)OC(=O)CCCCCCC [PI(3,4,5)P3]
effect on NPOPEN of PI-PLC-stimulated TRPV3 (WT TRPV3): failed to significantly decrease NPOPEN

N.N.N.N.N.N.N.N.N.N.N.N.N.N.[Cl-].[Cl-].[Cl-].[Cl-].[Cl-].[Cl-].[O-2].[O-2].[Ru+3].[Ru+3].[Ru+4] [Ruthenium red]
block of 2-APB-activated current (native TRPV3 channels; whole cell, ruthenium red): eliminated only the inward component

CCCCCCCC(=O)OC[C@H](COP(=O)(O)O[C@@H]1[C@H](O)[C@H](OP(=O)(O)O)[C@@H](O)[C@H](OP(=O)(O)O)[C@H]1O)OC(=O)CCCCCCC [PI(3,5)P2]
effect on NPOPEN of PI-PLC-stimulated TRPV3 (WT TRPV3): failed to significantly decrease NPOPEN

NCCOB(c1ccccc1)c1ccccc1 [2-APB, 2-aminoethyoxy diphenylborinate]
activation of membrane currents by TRP channel agonists (native TRPV3 channels; whole cell): activated small voltage-dependent currents
increase in 2-APB potency after CCh exposure (human TRPV3 (WT)): approximately fourfold

CCCCCCCC/C=C\CCCCCCCC(=O)OC[C@H](CO)OC(C)=O [OAG, 1-oleoyl-2-acetyl-sn-glycerol]
effect on TRPV3 channel activity (NPOPEN) (WT TRPV3; 100 µM OAG): did not significantly increase; also recorded: failed to significantly elevate NPOPEN

CCCCCCCC(=O)OC[C@H](COP(=O)(O)O[C@@H]1[C@H](O)[C@H](OP(=O)(O)O)[C@@H](O)[C@H](O)[C@H]1O)OC(=O)CCCCCCC [PI(3)P]
effect on NPOPEN of PI-PLC-stimulated TRPV3 (WT TRPV3): failed to significantly decrease NPOPEN
